The source made the active and inactive calls. The calls are words filed in the database; no cut-off is given here.
Key:
B16-F10 [1] = assay: Selectivity index, ratio of compound effect for cytotoxicity against non-stimulated mouse B16F10 cells assessed as cell viability at 10 uM to compound effect for inhibition of alpha-MSH-stimulated melanogenesis in mouse B16F10 cells assessed as melanin content at 10 uM
B16-F10 [2] = assay: Inhibition of alpha-MSH-stimulated melanogenesis in mouse B16F10 cells assessed as melanin content at 100 uM measured after 48 hrs relative to control; assay type: functional; set-up: scale not given: the % may be the effect or the level left
Procedure, shortened: (§1)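 B16F10 cells treated with test sample plus 0.10 μM α-MSH for 48 h. Melanin solubilized in 2 N NaOH–10% DMSO and read at 405 nm. Expressed as % of DMSO-treated cells (DMSO 2 μL·mL−1). Mean ± SD, n = 3.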

SK-BR-3 = assay: Cytotoxicity against human SKBR3 cells assessed as reduction in cell viability after 48 hrs by MTT assay; assay type: functional, cell-based; settings: SK-BR-3, 48 h
Procedure, shortened: (§2)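 Cells exposed to compounds from 1 × 10−4 to 1 × 10−6 M for 48 h. Viability read by MTT. IC50 derived from five concentrations, each run in triplicate.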

HL-60 [3] = assay: Cytotoxicity against human HL60 cells assessed as reduction in cell viability after 48 hrs by MTT assay; assay type: functional, cell-based; settings: HL-60, 48 h; procedure, shortened: as §2
[4] = Cytotoxicity against non-stimulated mouse B16F10 cells assessed as cell viability at 100 uM relative to control; assay type: cell-based, B16-F10; settings: read-out: Activity
Procedure, shortened: (§3)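 B16 melanoma cells tested for viability at 10 or 100 μM. Absorbance read at 570 nm (test) minus 630 nm (reference). Expressed as % of DMSO control (DMSO 2 μL·mL−1). Mean ± SD, n = 3.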

WI-38 = assay: Cytotoxicity against human WI38 cells assessed as reduction in cell viability after 48 hrs by MTT assay; assay type: cell-based; settings: WI-38, 48 h; procedure, shortened: as §2
A549 = assay: Cytotoxicity against human A549 cells assessed as reduction in cell viability after 48 hrs by MTT assay; assay type: functional, cell-based; settings: A549, 48 h; procedure, shortened: as §2
B16-F10 [5] = assay: Selectivity index, ratio of compound effect for cytotoxicity against non-stimulated mouse B16F10 cells assessed as cell viability at 100 uM to compound effect for inhibition of alpha-MSH-stimulated melanogenesis in mouse B16F10 cells assessed as melanin content at 100 uM
AZ-521 cell line = assay: Cytotoxicity against human AZ-521 cells assessed as reduction in cell viability after 48 hrs by MTT assay; assay type: functional, cell-based; settings: AZ-521, 48 h; procedure, shortened: as §2
[6] = Selectivity index, ratio of IC50 for human […] cells to IC50 for human A549 cells
Procedure, shortened: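 Selectivity index equals the IC50 against WI38 normal cells divided by the IC50 against A549 cells.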

B16-F10 [7] = assay: Inhibition of alpha-MSH-stimulated melanogenesis in mouse B16F10 cells assessed as melanin content at 10 uM measured after 48 hrs relative to control; assay type: functional; set-up: scale not given: the % may be the effect or the level left; procedure, shortened: as §1
[8] = Cytotoxicity against non-stimulated mouse B16F10 cells assessed as cell viability at 10 uM relative to control; assay type: cell-based, B16-F10; settings: read-out: Activity; procedure, shortened: as §3
HL-60 [9] = assay: Induction of apoptosis in human HL60 cells assessed as increase in cleaved caspase-8 expression at 3 uM after 24 to 48 hrs by Western blot analysis; assay type: functional, cell-based
Procedure, shortened: (§4)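 HL60 cells treated with 3.0 μM for 24 and 48 h, then lysed in RIPA buffer. Total protein cleared by centrifugation and quantified by BCA. Procaspase and cleaved caspase-3, -8 and -9 levels assessed by Western blot.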

HL-60 [10] = assay: Induction of apoptosis in human HL60 cells assessed as increase in cleaved caspase-9 expression at 3 uM after 24 to 48 hrs by Western blot analysis; assay type: functional, cell-based; procedure, shortened: as §4
HL-60 [11] = assay: Induction of apoptosis in human HL60 cells assessed as cell shrinkage at 0.3 to 3 uM after 24 hrs by Hoechst 33342 staining based fluorescence microscopic analysis; assay type: functional; settings: 1 to 3 uM, in the assay text read “1 to 3 uM” for “0.3 to 3 uM”
Procedure, shortened: (§5)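 HL60 cells treated for 24 h, fixed in 4% paraformaldehyde, and nuclei stained with Hoechst 33342. Cell shrinkage, nuclear fragmentation and chromatin condensation scored by fluorescence microscopy.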

HL-60 [12] = assay: Induction of apoptosis in human HL60 cells assessed as late apoptotic cells at 3 uM after 24 hrs by Annexin V-FITC/propidium iodide staining based flow cytometry (reference value: 3%); assay type: functional
Procedure, shortened: (§6)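 HL60 cells cultured with 3.0 μM for 0, 24 and 48 h. Cells stained with annexin V-FITC and propidium iodide and analyzed by flow cytometry for early and late apoptotic fractions. Mean of three experiments, compared against an untreated negative control.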

HL-60 [13] = assay: Induction of apoptosis in human HL60 cells assessed as chromatin condensation at 1 to 3 uM after 24 hrs by Hoechst 33342 staining based fluorescence microscopic analysis; assay type: functional, cell-based; procedure, shortened: as §5
HL-60 [14] = assay: Induction of apoptosis in human HL60 cells assessed as increase in cleaved caspase-3 expression at 3 uM after 24 to 48 hrs by Western blot analysis; assay type: functional, cell-based; procedure, shortened: as §4
HL-60 [15] = assay: Induction of apoptosis in human HL60 cells assessed as early apoptotic cells at 3 uM after 24 hrs by Annexin V-FITC/propidium iodide staining based flow cytometry (reference value: 2.4%); assay type: functional; procedure, shortened: as §6
HL-60 [16] = assay: Induction of apoptosis in human HL60 cells assessed as fragmentation of nuclei at 1 to 3 uM after 24 hrs by Hoechst 33342 staining based fluorescence microscopic analysis; assay type: functional, cell-based; procedure, shortened: as §5
HL-60 [17] = assay: Induction of apoptosis in human HL60 cells assessed as late apoptotic cells at 3 uM after 48 hrs by Annexin V-FITC/propidium iodide staining based flow cytometry (reference value: 1.9%); assay type: functional; procedure, shortened: as §6
HL-60 [18] = assay: Induction of apoptosis in human HL60 cells assessed as early apoptotic cells at 3 uM after 48 hrs by Annexin V-FITC/propidium iodide staining based flow cytometry (reference value: 0.8%); assay type: functional; procedure, shortened: as §6

C=C[C@@](C)(O)CC/C=C(\C)C(=O)O[C@H]1[C@H](O)[C@@H](O)[C@H](O[C@](C)(C=C)CCCC(C)C(=O)O[C@H]2C[C@]3(C(=O)O[C@@H]4O[C@H](CO)[C@@H](O)[C@H](O)[C@H]4O[C@@H]4O[C@@H](C)[C@H](O[C@@H]5O[C@@H](CO)[C@H](O)[C@H]5O)[C@@H](O[C@@H]5O[C@H](CO)[C@@H](O)[C@H](O)[C@H]5O)[C@H]4O)[C@H](O)C[C@]4(C)C(=CC[C@@H]5[C@@]6(C)CC[C@H](O[C@@H]7O[C@H](CO[C@@H]8OC[C@H](O)[C@H](O)[C@H]8O[C@@H]8OC[C@@H](O)[C@H](O)[C@H]8O)[C@@H](O)[C@H](O)[C@H]7O)C(C)(C)[C@@H]6CC[C@]54C)[C@@H]3CC2(C)C)O[C@@H]1C (stereo partly specified)
Ratio (B16-F10 [1]): 0.81
Activity (B16-F10 [2]): 80%
IC50 (SK-BR-3): 0.8 µM
IC50 (HL-60 [3]): 0.9 µM
viability at 100 µM [4]: 104%
IC50 (WI-38): 8.3 µM
IC50 (A549): 1 µM
Ratio (B16-F10 [5]): 0.77
IC50 (AZ-521 cell line): 1.2 µM
Ratio IC50 [6]: 8.2
Activity (B16-F10 [7]): 86.2%
viability at 10 µM [8]: 107%

C=C[C@@](C)(O)CC/C=C(\C)C(=O)O[C@H]1[C@H](O)[C@@H](O)[C@H](O[C@](C)(C=C)CCCC(C)C(=O)O[C@H]2C[C@]3(C(=O)O[C@@H]4O[C@H](CO)[C@@H](O)[C@H](O)[C@H]4O[C@@H]4O[C@@H](C)[C@H](O[C@@H]5O[C@@H](CO)[C@H](O)[C@H]5O)[C@@H](O[C@@H]5O[C@H](CO)[C@@H](O)[C@H](O)[C@H]5O)[C@H]4O)CC[C@]4(C)C(=CC[C@@H]5[C@@]6(C)CC[C@H](O[C@@H]7O[C@H](CO[C@@H]8O[C@H](C)[C@H](O)[C@H](O)[C@H]8O[C@@H]8OC[C@@H](O)[C@H](O)[C@H]8O)[C@@H](O)[C@H](O)[C@H]7O)C(C)(C)[C@@H]6CC[C@]54C)[C@@H]3CC2(C)C)O[C@@H]1C (stereo partly specified)
Ratio (B16-F10 [1]): 0.69
Activity (B16-F10 [2]): 42.5%
IC50 (SK-BR-3): 0.4 µM
IC50 (HL-60 [3]): 0.9 µM
viability at 100 µM [4]: 102%
IC50 (WI-38): 2.5 µM
IC50 (A549): 1.3 µM
Ratio (B16-F10 [5]): 0.42
IC50 (AZ-521 cell line): 1.7 µM
Ratio IC50 [6]: 1.8
Activity (B16-F10 [7]): 74.3%
viability at 10 µM [8]: 107%

C=C[C@@](C)(O)CC/C=C(\C)C(=O)O[C@H]1[C@H](O)[C@@H](O)[C@H](O[C@](C)(C=C)CCCC(C)C(=O)O[C@H]2C[C@]3(C(=O)O[C@@H]4O[C@H](CO)[C@@H](O)[C@H](O)[C@H]4O[C@@H]4O[C@@H](C)[C@H](O[C@@H]5O[C@@H](CO)[C@H](O)[C@H]5O)[C@@H](O[C@@H]5O[C@H](CO)[C@@H](O)[C@H](O)[C@H]5O)[C@H]4O)[C@H](O)C[C@]4(C)C(=CC[C@@H]5[C@@]6(C)CC[C@H](O[C@@H]7O[C@H](CO[C@@H]8OC[C@H](O)[C@H](O)[C@H]8O[C@@H]8OC[C@@H](O)[C@H](O)[C@H]8O)[C@@H](O)[C@H](O)[C@H]7O[C@@H]7O[C@H](CO)[C@@H](O)[C@H](O)[C@H]7O)C(C)(C)[C@@H]6CC[C@]54C)[C@@H]3CC2(C)C)O[C@@H]1C (stereo partly specified)
Ratio (B16-F10 [1]): 0.78
Activity (HL-60 [9]): Active
Activity (B16-F10 [2]): 50.7%
IC50 (SK-BR-3): 1.3 µM
Activity (HL-60 [10]): Active
IC50 (HL-60 [3]): 0.3 µM
Activity (HL-60 [11]): Active
viability at 100 µM [4]: 100%
Activity (HL-60 [12]): 22.7%
IC50 (WI-38): 5.1 µM
IC50 (A549): 0.3 µM
Activity (HL-60 [13]): Active
Activity (HL-60 [14]): Active
Ratio (B16-F10 [5]): 0.51
IC50 (AZ-521 cell line): 0.5 µM
Activity (HL-60 [15]): 19%
Activity (HL-60 [16]): Active
Ratio IC50 [6]: 16.9
Activity (HL-60 [17]): 42.2%
Activity (B16-F10 [7]): 80.9%
Activity (HL-60 [18]): 38.2%
viability at 10 µM [8]: 103%

Source: ChEMBL document CHEMBL4382264, “Melanogenesis-Inhibitory and Cytotoxic Activities of Triterpene Glycoside Constituents from the Bark of Albizia procera” (J Nat Prod, 2018)
